Screens (PubChem)
eIF4E-4G inh – inhibitors of eIF4E and eIF4G interaction in translation initiation. P63073+Q04637. TR-FRET eIF4E-eIF4GI(517-606) binding, 2 h. actives 0.37% (n = 220,000). inhibition, % at 21.7 µM;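 active = inhibition above about 30%, limit read from the data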
Runt-CBFb FRET – Runt domain-CBFb interaction inhibition; Q01196+Q13951; Cerulean-Runt/Venus-CBFb FRET ratio 530/480, 1 h; inhibition, % at 20 µM; actives 0.46% (n = 220,000); AID 1496;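 active = inhibition over about 50% at 20 µM in the single-dose screen, limit read from the data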
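Reagent – Venus-CBFb binding partner, 100 nM · Assay system – Cerulean-tagged RUNX1 Runt domain (FRET donor) fusion protein · Input – 100 nM per protein · Incubation – two 1 h room-temperature incubations shielded from light · Measured by – FRET fluorescence · Medium – Tris buffer pH 7.5 with salts and BSA · Benchmarks – unlabeled CBFb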
RanGTP-Imp inh – inhibitors of RanGTP-importin-beta interaction, primary screen, biochemical, FRET, CFP-Ran, YFP-importin-beta, homogeneous | cell-free CFP-Ran/YFP-importin-beta FRET ratio | inhibition, % (concentration not given with the values) | actives 1.1% (n = 300,000);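 active = more than half of the replicate wells show a fall in the fluorescence ratio signal beyond about 16%, limit read from the data, passing the limit was not always enough; inconclusive = exactly half of the replicate wells pass the set limit; inactive = fewer than half of replicates pass the limit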
Runt-SMMHC FRET – inhibitors of human RUNX1 Runt domain binding to CBFb-SMMHC | actives 0.74% (n = 220,000) | Cerulean-Runt/Venus-CBFb-SMMHC FRET ratio 530/480, 1 h | inhibition, % at 20 µM | Q01196+Q13951 | AID 1434;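 active = mean inhibition across duplicate retests at 20 µM reaching about 50%, limit read from the data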;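 also: inhibitors lower the FRET ratio by blocking Runt binding to CBFb-SMMHC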
PERK inh – inhibitors of human PERK kinase; inhibition, % at 5.6 µM; CHO PERK-DD fusion, SEAP luminescence translation reporter; actives 0.17% (n = 220,000); AID 1416; Q9NZJ5;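 active = inhibition above the mean inhibition of all tested compounds plus 3 SD, set separately per screening campaign, cut at about 2.9% in these data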;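 also: PERK kinase domain activated by AP20187 dimerizer at 100 nM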
Hck Nef HTS – blocks Nef-activated human Hck kinase; P08631; AID 463187; inhibition, % at 20 µM; Recombinant Hck-YEEI plus Nef, Z-Lyte FRET kinase assay; actives 0.68% (n = 220,000);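 active = Hck-Nef kinase inhibition above about 50%, limit read from the data; inactive = inhibition below that limit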
Target sequence (P08631 whole entry, looked up): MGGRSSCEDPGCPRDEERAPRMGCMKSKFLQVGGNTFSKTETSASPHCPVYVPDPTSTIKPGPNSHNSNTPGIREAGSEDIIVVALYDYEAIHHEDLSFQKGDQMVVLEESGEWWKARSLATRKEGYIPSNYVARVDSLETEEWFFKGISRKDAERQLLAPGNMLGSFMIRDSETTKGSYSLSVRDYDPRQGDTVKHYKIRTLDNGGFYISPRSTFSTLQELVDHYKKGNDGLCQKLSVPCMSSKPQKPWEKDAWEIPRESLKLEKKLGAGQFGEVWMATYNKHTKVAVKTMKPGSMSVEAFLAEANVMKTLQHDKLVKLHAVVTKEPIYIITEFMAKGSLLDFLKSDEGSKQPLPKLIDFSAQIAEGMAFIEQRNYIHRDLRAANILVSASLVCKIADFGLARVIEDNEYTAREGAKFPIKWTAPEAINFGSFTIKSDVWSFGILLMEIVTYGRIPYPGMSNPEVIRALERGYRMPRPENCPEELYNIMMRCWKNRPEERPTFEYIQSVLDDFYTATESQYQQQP
Hck Nef conf – confirmation of Hck-Nef kinase inhibitors; shares compounds with Hck Nef HTS; Recombinant Hck-YEEI:Nef, Z-Lyte FRET kinase assay; calls only at 10 µM; actives 28% (n = 1,300);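 active = average inhibition of at least 50%, with Z-scores no higher than 3 in both the phospho-tyrosine peptide and fluorescence counterscreens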
Hits are given with their value; 0 = inactive; ? = inconclusive; - = no result shown; + = active, no number. A selection: hits, their analogues and other compounds. The true share with any hit is near 2.2%.

SMILES	eIF4E-4G inh	Runt-CBFb FRET	RanGTP-Imp inh	Runt-SMMHC FRET	PERK inh	Hck Nef HTS	Hck Nef conf
CN1C(=O)N(C)C(=O)C2(Cc3cc(N)ccc3N3CCN(c4ccccc4F)CC32)C1=O (configuration not stated)	0	0	0	0	0	0	-
Cc1nn(Cc2ccccc2)c(C)c1C=C1C(=O)NC(=S)NC1=O	0	0	0	0	0	0	-
O=C1NC(=O)N(Cc2ccccc2)C(=O)/C1=C\C=C\c1ccco1	0	0	?	0	0	59	0
CN1C(=O)NC(=O)/C(=C\C=C\c2ccccc2[N+](=O)[O-])C1=O	0	0	-	0	0	93	0
Cc1cccc(N2C(=O)/C(=C/c3ccc(CN(CCC#N)S(C)(=O)=O)o3)C(=O)NC2=S)c1	0	0	0	0	0	53	0
Cc1ccc(N2C(=O)NC(=O)/C(=C\C=C\c3ccco3)C2=O)cc1	0	0	0	0	0	0	-
CN1C(=O)C(=Cc2ccc(Sc3ccccc3)o2)C(=O)N(C)C1=S	-	-	0	-	-	-	-
CCCCCCC(=O)N/N=C/c1c(O)n(CCCC)c(=S)[nH]c1=O	0	0	0	0	0	0	-
C=C1C(=O)O[C@@H]2C[C@@H](C)[C@@H]3C4OC4C(=O)[C@@]3(C)[C@@H](O)[C@H]12 (some centres not stated)	0	0	0	0	-	0	-
Cc1ccc(-n2c(O)c(/C=N/NC(=O)c3ccncc3)c(=O)[nH]c2=O)cc1	0	0	0	0	0	0	-
CN(C)c1ccc(/C=C/C=C2/C(=O)NC(=O)N(c3ccccc3)C2=O)cc1	0	0	0	0	0	57	0
Nc1c(C(=O)OCC2CCCO2)c2nc3ccccc3nc2n1Cc1cccs1 (configuration not stated)	0	0	?	85	0	0	-
COc1ccc(Cn2c(N)c(C(=O)NCc3ccco3)c3nc4ccccc4nc32)cc1OC	-	0	-	57	0	62	0
COc1ccc(OC)c(N2C(=O)NC(=O)/C(=C/c3ccc([N+](=O)[O-])s3)C2=O)c1	0	0	0	0	0	89	0
COc1ccc(CCn2c(O)c(/C=N/NC(=O)c3ccncc3)c(=O)[nH]c2=O)cc1OC	0	0	0	0	0	0	-
O=C1NC(=O)N(c2ccc(Cl)cc2)C(=O)/C1=C\c1ccc(Sc2nc3ccccc3[nH]2)o1	0	0	0	0	0	57	0
N#CC(C#N)=NNc1ccc(S(N)(=O)=O)cc1	0	0	0	0	0	52	+
CC(C)(C)c1ccc(O)c(N=Cc2c(O)ccc3ccccc23)c1	-	-	0	-	-	-	-
O=c1c2ccccc2[se]n1-c1ccccc1	77	0	0	0	0	102	+
O=P(OCC(F)(F)C(F)F)(N1CCCCC1)N1CCCCC1	0	0	0	0	0	0	-
COC(=O)C1=C(c2cc3ccccc3s2)C[C@@H]2CC[C@H]1N2C(=O)NCCCOC(C)C	-	-	0	-	-	-	-
O=C1NC(=O)N(c2ccccc2)C(=O)/C1=C/C=C/c1ccco1	0	0	0	0	0	0	-
O=C1NC(=O)C(=Cc2ccc(OCCOc3ccc([N+](=O)[O-])cc3)cc2)C(=O)N1	0	0	0	0	0	63	0
COc1ccc(OC)c(N2C(=O)/C(=C/c3ccco3)C(=O)NC2=S)c1	-	-	0	-	-	-	-
CCCCC(=O)N/N=C/c1c(O)n(CCc2ccc(OC)c(OC)c2)c(=O)[nH]c1=O	0	0	0	0	0	78	0
COc1ccc(CCC(=O)N2C[C@H]3C[C@@H](C2)c2cccc(=O)n2C3)cc1	-	-	0	-	-	-	-
O=C1NC(=S)N(c2ccc(F)cc2)C(=O)/C1=C\c1ccoc1	34	0	-	0	0	79	+
CN1C(=O)C(=Cc2ccc(Sc3ccccc3)o2)C(=O)N(C)C1=O	0	0	-	0	0	70	0
Cc1ccc(N2C(=O)NC(=O)/C(=C\C=C\c3ccco3)C2=O)cc1C	0	0	0	0	0	68	0
Cc1cc(C=C2C(=O)NC(=S)NC2=O)c(C)n1C1CCCC1	0	0	0	0	0	71	0
